Sampled rows, rich in hits. Any-hit rate of the full collection: about 2.7%.
NR1D1 modulator: modulates human Rev-erb alpha binding to DNA; Rev-erbα–FITC-DNA binding, fluorescence polarization, 90 min; activity, % at 10 µM; 370,000 compounds, 0.79% hits; AID 1259318;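 active means activity above about 14%, limit read from the data; passing the limit was not always enough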;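 further: 0% = DMSO wells with 35 nM protein and 100% = DMSO wells with 750 nM protein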
PG9 binder: binds the HIV-1 gp120 antibody PG9. TR-FRET gp120-PG9 antibody binding. inhibition, % at 6.7 µM. 360,000 compounds, 0.43% hits; in the data active means inhibition above about 8.5%
MC4R barr agon: activates human MC4R beta-arrestin recruitment | 360,000 compounds, 0.98% hits | U2OS MC4R beta-arrestin complementation, luminescence; percent of melanotan II response, DMSO zero | P32245 | activation, % at 8.9 µM;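 active means activation above a per-plate cutoff, the mean activation of sample wells on that plate plus 3 SD, cut at about 8% in these data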
Target sequence (P32245 whole entry, looked up): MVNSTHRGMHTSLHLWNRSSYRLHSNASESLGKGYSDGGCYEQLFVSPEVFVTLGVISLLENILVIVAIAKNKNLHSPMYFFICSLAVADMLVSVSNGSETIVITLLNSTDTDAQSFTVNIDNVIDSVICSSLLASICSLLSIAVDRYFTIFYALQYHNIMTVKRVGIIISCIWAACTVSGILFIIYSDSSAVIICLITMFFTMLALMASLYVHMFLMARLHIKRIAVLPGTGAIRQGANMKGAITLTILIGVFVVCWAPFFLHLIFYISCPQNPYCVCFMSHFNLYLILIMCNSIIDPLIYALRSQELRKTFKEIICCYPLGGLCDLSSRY
NR2E3 ag-1: activates human NR2E3 receptor | CHO-S Gal4-NCOR/VP16-NR2E3 two-hybrid, luciferase | inhibition of corepressor binding, % at 3.98 µM | 360,000 compounds, 0.35% hits | Q9Y5X4;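 active means inhibition above the mean of all tested compounds plus 3 SD, cut at about 70% in these data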;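 further: 0% = DMSO with NR2E3 transfected cells and 100% = cells lacking NR2E3 construct; higher means lower luciferase signal from less NR2E3 corepressor binding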
MC4R antag cAMP: human MC4R antagonism in cAMP assay | P32245 | MC4R-expressing cells, MTII-stimulated cAMP, LANCE TR-FRET | inhibition, % at 6.5 µM | 360,000 compounds, 0.48% hits | AID 540295;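 active means inhibition above its plate's cutoff, the mean of tested wells on that plate plus 3 SD, cut at about 29% in these data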;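 further: 0% = Melanotan II alone and 100% = Melanotan II plus saturating MCL0020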
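Test system: U2OS cells stably expressing human melanocortin 4 receptor (MC4R); also added: Melanotan II challenge; compound: 6.5 µM single dose; timing: 30-min compound preincubation, 1-h Melanotan II challenge, 1-h detection, room temperature; signal: Eu-cAMP/anti-cAMP TR-FRET, emission 671 nm; repeats: one well per compound, no replicates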
NR2E3 ag-2: NR2E3 (human) agonism; Q9Y5X4; GST-NR2E3/biotin-RetCOR TR-FRET, 1536-well; inhibition of corepressor binding, % at 4.78 µM; 320,000 compounds, 0.12% hits; AID 2300;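 active means percent inhibition above the cutoff of mean plus 3 SD of all tested compounds, set per screening campaign, cut at about 20% in these data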;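 further: 0% = DMSO wells and 100% = biotin wells as full block of FRET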
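Material: NR2E3–RetCOR corepressor complex / Amount: 1.35 nM GST-NR2E3 / Medium: Tris pH 7.5 / Compound: single nominal compound dose of 4.8 µM / Incubation: 5 h at 4 °C / Technique: TR-FRET, Eu(K)-anti-GST donor, streptavidin-D2 acceptor, ex 340, em 617/671 nm / Read-out basis: percent loss of FRET ratio relative to control wells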
cAMP nonselect: counter-screen for MC4R antagonists: nonselective cAMP signaling inhibitors. shares compounds with MC4R antag cAMP. parental U2OS, forskolin cAMP, LANCE TR-FRET. inhibition, % at 6.5 µM. 1,600 compounds, 26% hits;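 active means mean inhibition over triplicates above the low-control well mean plus 3 SD, set per campaign, cut at about 13% in these data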;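 further: signal is single emission at 671 nm which falls as cellular cAMP rises; 0% = forskolin-stimulated wells and 100% = buffer without forskolin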
MC4R antag conf: human MC4R cAMP antagonism confirmation. shares compounds with MC4R antag cAMP. MC4R-expressing cells, MTII-stimulated cAMP, TR-FRET. inhibition, % at 6.5 µM. 1,600 compounds, 27% hits; in the data active means inhibition above about 29%;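 further: 0% = agonist stimulated wells alone and 100% = agonist stimulated wells plus saturating reference antagonist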
Starred values were filed as active, the others as inactive; nt = not tested or not shown.

SMILES	NR1D1 modulator	PG9 binder	MC4R barr agon	NR2E3 ag-1	MC4R antag cAMP	NR2E3 ag-2	cAMP nonselect	MC4R antag conf
Clc1ccc(-c2nnc3c4ccccc4nc(N4CCOCC4)n23)cc1Cl	-4	0	-1	-37	12	0	nt	nt
O=C(NNc1c(F)c(F)cc(F)c1F)c1ccco1	-5	-1	0	-17	2	nt	nt	nt
COC(=O)c1ccc(CN2CCc3ccc(NC(=O)c4ccncc4)cc3C2)cc1	-5	-1	0	0	29*	4	3	-1
Cc1cc(=O)[nH]c(N/N=C/c2c(F)c(F)c(F)c(F)c2F)n1	-5	-1	0	14	29*	-4	14*	20
Cc1cc(O)c(C2=Nc3ccccc3SC(c3ccc(Cl)cc3)C2)c(=O)o1 (centres undefined)	-5	0	-3	-29	31*	-2	3	4
COc1ccc(/C=C/C(=O)Nc2ccccc2)cc1OC	-2	-2	2	-38	5	2	nt	nt
CCc1nc(SCC(=O)Nc2nc3c(s2)CCCC3)c2ccccc2n1	0	0	2	9	33*	3	17*	47*
O=C(COc1ccc(Cl)cc1)N1N=C(c2cccs2)CC1c1ccco1 (centres undefined)	4	-1	1	6	-1	nt	nt	nt
CC(OC(=O)Cn1cnc2c1c(=O)n(C)c(=O)n2C)C(=O)NC(C)c1ccc(Cl)cc1Cl (centres undefined)	-1	-3	-4	-27	36*	3	12	12
O=C(CSc1nnc(SCc2ccccc2)s1)N/N=C/C=C\c1ccco1	-8	-2	-1	6	3	2	nt	nt
CC1(C(=O)NCc2cccc(C(F)(F)F)c2)CCN1Cc1ccc2ccccc2c1 (centres undefined)	1	-3	2	1	11	nt	nt	nt
CC(=O)Nc1ccc(Nc2nnc(-c3ccc(C)c(S(N)(=O)=O)c3)c3ccccc23)cc1	8	0	-2	-31	6	-1	nt	nt
CN(C)CCNc1ncnc2ccccc12	2	-1	-1	-6	2	1	nt	nt
COc1ccc(-c2nc(SCc3ccc(C#N)cc3)[nH]c(=O)c2C#N)cc1	-3	-1	-1	-19	21	-3	nt	nt
CCOc1ccc(OCC)c(NC(=O)CN(c2ccc(OC)cc2)S(=O)(=O)c2c(C)noc2C)c1	3	-2	-2	-10	7	2	nt	nt
CCC(CC)C(=O)N(C)c1c(C)nc2c(OCCOc3ccc(F)cc3)cccn12	0	0	2	10	30*	nt	-1	2
O=C(NCc1ccc2c(c1)OCO2)c1nc(Cn2ccc([N+](=O)[O-])n2)no1	5	-1	-1	-12	31*	-1	-2	-7
N=c1c2c(ncn1Cc1ccco1)Oc1cc(O)ccc1C2c1ccccc1 (centres undefined)	-5	0	0	20	33*	1	-1	-1
O=C(O)c1cccc2c1C(=O)c1ccc(N3CCN(Cc4ccc5c(c4)OCO5)CC3)cc1S2(=O)=O	-5	2	2	-19	33*	nt	-1	-4
COc1cc(C(=O)OC2CCOC2=O)cc(Cl)c1OC (centres undefined)	-1	-1	0	-6	30*	2	16*	30*
O=C(Cn1nc(-c2ccccc2)nc1-c1ccccc1)OC1CCCCC1	-2	1	4	-17	1	2	nt	nt
COCC(C)n1c(SCC(=O)Nc2cc(C)on2)nc2ccccc2c1=O (centres undefined)	0	2	-2	-1	5	nt	nt	nt
Cc1ccc(-c2cc(-c3ccccc3)c(C#N)c(N)n2)o1	-3	1	-2	-2	3	1	nt	nt
CS(=O)(=O)Cc1cccc(C(=O)NC2CCSc3ccccc32)c1 (centres undefined)	0	-2	1	4	32*	2	5	-2
COc1ccc(CNC(=O)COC(=O)[C@H](Cc2c[nH]c3ccccc23)NC(=O)c2cccs2)cc1	-1	0	-3	-32	43*	0	22*	14
SMILES	NR1D1 modulator	PG9 binder	MC4R barr agon	NR2E3 ag-1	MC4R antag cAMP	NR2E3 ag-2	cAMP nonselect	MC4R antag conf
Cc1nc2ccc(Cl)cc2c(-c2ccccc2)c1C(=O)N(C)C	1	-1	-1	-3	12	0	nt	nt
COc1ccc(CNc2c(C(=O)O)cnc3c2cnn3C)cc1	2	-4	-1	8	-6	0	nt	nt
O=S(=O)(c1ccc(Br)s1)N1CCN(c2ccnc3cc(Cl)ccc23)CC1	5	0	0	-18	6	2	nt	nt
CCOC(=O)Cc1cc(=O)n2[nH]cc(-c3ccc(Cl)cc3)c2n1	-4	0	-1	8	30*	1	1	3
CCOC(=O)C1=C(C)N=c2s/c(=C/c3ccc(OCC(=O)O)cc3)c(=O)n2C1c1ccc(F)cc1 (centres undefined)	5	-1	0	-14	30*	-1	2	-5
O=C(NCC(c1cccs1)N1CCOCC1)c1cnc(Cl)c(Cl)c1 (centres undefined)	3	1	-4	-2	30*	nt	17*	38*
CC(C)Cc1nnc(NS(=O)(=O)c2ccccc2)s1	0	-1	-1	-19	0	nt	nt	nt
Cc1ccc(-n2c(SCC(=O)O)nc3sc4c(c3c2=O)CCCC4)cc1	-1	1	2	-4	9	1	nt	nt
CS(=O)(=O)N1CCCC(C(=O)NCc2ccccn2)C1 (centres undefined)	6	-2	-1	-4	1	-1	nt	nt
COc1cccc(CNc2nc(NCC3CC3)nc3ccsc23)c1OC	7	1	-2	22	1	nt	nt	nt
CO/N=C/c1c(C(=O)OC)nn(-c2ccccc2)c1Cl	0	0	-3	-15	-3	-5	nt	nt
COc1cc(OC)c(OC)cc1CNC(=O)CCN1C(=O)c2cccc([N+](=O)[O-])c2C1=O	1	0	0	-12	32*	-1	5	13
O=C(COc1ccc([N+](=O)[O-])cc1)Nc1ccc(NC(=O)c2ccccc2)cc1	-4	-1	-3	-6	11	3	nt	nt
CCc1ccc(C(C(=O)NCc2ccc(F)cc2)N(C(=O)c2csnn2)C2CC2)cc1 (centres undefined)	-6	-2	2	-10	29*	0	3	3
CCOC(=O)c1ccc(N/C=C/C(=O)C(C)(C)C)cc1	-2	0	2	-38	30*	-3	0	0
CSc1sc(C)cc1C1C(C#N)=C(N)N(c2cccnc2)C2=C1C(=O)CC(C)(C)C2 (centres undefined)	-2	-6	1	-2	29*	1	-4	-15
